Series [1] has as its target Sphingosine 1-phosphate receptor 1 (Homo sapiens) (UniProt P21453). Briefly: Agonist activity at human S1P1 receptor overexpressed in CHO cells assessed as p44/42 MAPK phosphorylation at 1 uM by Western blot analysis. In kind it is cell-based. Particulars: TDE = time-dependent effect; call rule not given here. In outline: (§1)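 Stably transfected CHO cells overexpressing human S1P1 or S1P3 receptor, serum-starved overnight, then stimulated with test compounds alongside S1P in the same experiment for the indicated times. Cells lysed and lysates resolved on 12% SDS-PAGE gels for Western blot read-out.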
(A western blot detects proteins with antibodies after separation by electrophoresis.)

The target of series [2] is Sphingosine 1-phosphate receptor 3 (Homo sapiens) (UniProt Q99500). Briefly: Agonist activity at human S1P3 receptor overexpressed in CHO cells assessed as p44/42 MAPK phosphorylation at 1 uM by Western blot analysis. The format is cell-based. Particulars: TDE = time-dependent effect. In outline: as §1
Series [3] relates to Mus musculus. The experiment in a line: In vivo inhibition of S1P1 receptor in mouse assessed as peripheral blood WBC at 1.25 mg/kg, ip after 24 hrs by flow cytometric analysis (reference value: 8.94 +/- 0.59 10^6/ml). In kind it is functional. Particulars: route intraperitoneal.
The test system of series [4] is Mus musculus. Briefly: In vivo inhibition of S1P1 receptor in mouse assessed as peripheral blood CD8+ cells at 1.25 mg/kg, ip after 24 hrs by flow cytometric analysis (reference value: 0.48 +/- 0.05 10^6/ml). The format is functional. Particulars: route intraperitoneal.
For series [5], the system named is Mus musculus. The experiment in a line: In vivo inhibition of S1P1 receptor in mouse assessed as peripheral blood B cells at 1.25 mg/kg, ip after 24 hrs by flow cytometric analysis (reference value: 4.72 +/- 0.53 10^6/ml). In kind it is functional. Particulars: route intraperitoneal. In general terms: A flow cytometer gives signals particle by particle.
The test system of series [6] is Mus musculus. Briefly: In vivo inhibition of S1P1 receptor in mouse assessed as reduction of peripheral blood CD4+ cells at 1.25 mg/kg, ip after 24 hrs by flow cytometric analysis relative to control.
The test system of series [7] is Mus musculus. The experiment in a line: In vivo inhibition of S1P1 receptor in mouse assessed as reduction of peripheral blood CD8+ cells at 1.25 mg/kg, ip after 24 hrs by flow cytometric analysis relative to control. The format is functional. Particulars: in the assay text read “CD4+ cells” for “CD8+ cells”, route intraperitoneal. In outline: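 Compound given intraperitoneally at 1.25 mg/kg in 0.9% NaCl (0.2 mg/mL); blood taken retro-orbitally into EDTA after 24 h. Lymphocytes counted by flow cytometry after red-cell lysis and compared with untreated mice. Mean ± SEM, n ≥ 3 independent experiments; p < 0.05 versus control.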

Another series relates to Blood. Briefly: Drug uptake in wild type C57BL/6 mouse blood at 400 KBq/g, iv measured at 90 mins by PET analysis. In kind it is ADME, organism-based. Particulars: in vivo, 1.5 h. In outline: (§2)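 Male C57BL/6 wild-type mice, 13 weeks old, 21−26 g (n = 4), anaesthetised with isoflurane/O₂. 18F tracer given as a tail-vein bolus of 400 kBq/g in 100 μL, flushed with 100 μL saline. Dynamic list-mode PET was acquired, with CT-defined volumes of interest over the organs. Uptake was expressed as counts/mL in the VOI divided by total mouse counts ×100 (%ID/mL). Time-activity curves ran 0−90 min p.i.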

For series [8], the system named is Lung. Briefly: Drug uptake in wild type C57BL/6 mouse lung at 400 KBq/g, iv measured at 20 mins by PET/CT analysis. In kind it is ADME, organism-based. Particulars: in vivo. The method, boiled down:
as §2

A further series has as its system Liver. The experiment in a line: Drug uptake in wild type C57BL/6 mouse liver at 400 KBq/g, iv measured at 10 mins by PET/CT analysis. The format is ADME, organism-based. Particulars: in vivo. In outline:
as §2

A further series concerns Kidney. The experiment in a line: Drug uptake in wild type C57BL/6 mouse kidney at 400 KBq/g, iv measured at 90 mins by PET/CT analysis. In kind it is ADME, organism-based. Particulars: in vivo, 1.5 h. In outline: as §2
For series [9], the system named is Lung. Briefly: Drug uptake in wild type C57BL/6 mouse lung at 400 KBq/g, iv measured at 90 mins by PET/CT analysis. The format is ADME, organism-based. Particulars: in vivo, 1.5 h. The method, boiled down: as §2
The nature of series [10]: Drug uptake in wild type C57BL/6 mouse myocardium at 400 KBq/g, iv measured at 10 mins by PET/CT analysis. The format is ADME, organism-based. Particulars: in vivo. In outline: as §2
Series [11] concerns Spleen. Briefly: Drug uptake in wild type C57BL/6 mouse spleen at 400 KBq/g, iv measured at 10 mins by PET/CT analysis. Particulars: in vivo. The format is ADME, organism-based. The method, boiled down:
as §2

The test system of another series is Bone. The experiment in a line: Drug uptake in wild type C57BL/6 mouse bone at 400 KBq/g, iv measured at 90 mins by PET/CT analysis. The format is ADME, organism-based, Bone element. Particulars: in vivo, 1.5 h. In outline:
as §2

Series [12] has as its system Mus musculus. The experiment in a line: Drug uptake in wild type C57BL/6 mouse body parts at 400 KBq/g, iv measured at 90 mins by PET/CT analysis. Particulars: in vivo, 1.5 h. In kind it is ADME, organism-based. In outline:
as §2

A further series has as its system Serum. The experiment in a line: Metabolic stability in human serum assessed as retention time at 8.7 MBq at 37 degC after 90 mins by HPLC analysis. In kind it is ADME, cell-free. Particulars: 1.5 h. The method, boiled down:
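Formulated 18F tracer (20 μL, 8.7 MBq) was added to 200 μL human serum and incubated at 37 °C. Samples were taken at 10, 30, 60 and 90 min and quenched in MeOH/CH₂Cl₂ 1:1. After centrifugation, supernatants were analysed by C18 radio-HPLC (10−90% CH₃CN/0.1% TFA gradient over 15 min, 1.0 mL/min, 254 nm).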

The subject of series [13] is Spleen. Briefly: Drug uptake in wild type C57BL/6 mouse spleen at 400 KBq/g, iv measured at 30 mins by PET/CT analysis. The format is ADME, organism-based. Particulars: in vivo, 0.5 h. In outline:
as §2

Chain of Sphingosine 1-phosphate receptor 3 (Homo sapiens) (Q99500 whole entry): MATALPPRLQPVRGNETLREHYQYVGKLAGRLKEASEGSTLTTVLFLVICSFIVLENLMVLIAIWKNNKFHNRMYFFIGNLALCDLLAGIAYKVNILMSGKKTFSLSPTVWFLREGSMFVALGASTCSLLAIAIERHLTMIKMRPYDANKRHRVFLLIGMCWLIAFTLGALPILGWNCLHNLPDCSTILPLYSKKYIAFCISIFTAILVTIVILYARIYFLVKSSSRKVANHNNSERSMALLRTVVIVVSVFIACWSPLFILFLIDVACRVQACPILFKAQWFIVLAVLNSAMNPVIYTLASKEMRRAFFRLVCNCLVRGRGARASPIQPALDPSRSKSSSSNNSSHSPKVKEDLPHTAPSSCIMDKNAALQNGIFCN
Chain of Sphingosine 1-phosphate receptor 1 (Homo sapiens) (P21453 whole entry): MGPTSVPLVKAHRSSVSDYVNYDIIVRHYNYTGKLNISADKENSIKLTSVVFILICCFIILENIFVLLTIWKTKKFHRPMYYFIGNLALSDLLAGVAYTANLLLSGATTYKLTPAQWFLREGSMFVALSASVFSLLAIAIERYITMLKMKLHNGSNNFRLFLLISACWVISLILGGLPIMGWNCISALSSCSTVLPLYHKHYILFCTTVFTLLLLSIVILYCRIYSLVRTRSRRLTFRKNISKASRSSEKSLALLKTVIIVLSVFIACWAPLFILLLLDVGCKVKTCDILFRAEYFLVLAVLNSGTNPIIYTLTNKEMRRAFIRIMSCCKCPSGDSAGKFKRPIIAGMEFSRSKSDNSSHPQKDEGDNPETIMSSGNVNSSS

As for `NC(CO)(CCc1ccc(CCCCCCCCF)cc1)COP(=O)(O)O` (stereo not given), the Activity entry was “tde” in [1]; “tde” in [2]; 3.93 ×10⁶ /ml in the series with Mus musculus [3]; 0.14 ×10⁶ /ml in the series with Mus musculus [4]; 1.05 ×10⁶ /ml in the series with Mus musculus [5]. In addition, the inhibition in vivo at 1.25 mg/kg in the series with Mus musculus [6] was found to be 89%.
In the case of `NC(CO)(CO)CCc1ccc(CCCCCCF)cc1`, the Activity in the series with Mus musculus [3] is 4.91 ×10⁶ /ml; in the series on Mus musculus [4] it was 0.25 ×10⁶ /ml; with Mus musculus [5], 2.23 ×10⁶ /ml. Further, the inhibition in vivo at 1.25 mg/kg in the series on Mus musculus [7] amounted to 59%.
For `NC(CO)(CO)CCc1ccc(CCCCCCCCF)cc1` the same measures were 3.04 ×10⁶ /ml, 0.03 ×10⁶ /ml, 1.03 ×10⁶ /ml and 95%.
As to `CCCCCCCCCCCCC/C=C/[C@@H](O)[C@@H](N)COP(=O)(O)O`, the Activity entry in [1] and in series [2] was “tde” each time.
For `NC(CO)(CO)CCc1ccc(CCCCCC[18F])cc1`, the Drug uptake in the series on Blood worked out at 4 %ID/ml; with Lung [8], 5 %ID/ml; in the series with Liver, 25 %ID/ml; in the series with Kidney, 20 %ID/ml; in the series with Lung [9], 4 %ID/ml; in [10], 8 %ID/ml. For the same compound, the Drug uptake with Spleen [11] is reported as 7 %ID/ml; in the series with Bone it was “Not Active”; with Mus musculus [12], “Not Active”.
In the case of `NC(CO)(CO)CCc1ccc(CCCCCCCC[18F])cc1`, the Retention_time with Serum amounted to 11.15 min. The Drug uptake with Blood is recorded as 4 %ID/ml; in the series on Lung [8], 6.4 %ID/ml; in the series with Liver, 25 %ID/ml; in the series with Kidney, 20 %ID/ml; with Lung [9], 4.8 %ID/ml; in series [10], 8.6 %ID/ml. In addition, the Drug uptake with Spleen [13] is 7.8 %ID/ml; in the series on Bone, “Not Active”; with Mus musculus [12], “Not Active”.

Usually inhibition in vivo stands for the share of the control response that was lost under treatment.

These data come from ChEMBL document CHEMBL3421528, “Synthesis and evaluation of fluorinated fingolimod (FTY720) analogues for sphingosine-1-phosphate receptor molecular imaging by positron emission tomography” (J Med Chem, 2015).
